PMC411066 (BMC Medicine, 2004)
“And” between values parts separate entries of the source, which are not always exact repeats. Equal values may be shown once.

Tests used:
[1] = Serum digoxin; format: in vivo, human
Method in brief: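 Trough serum samples at steady state from 618 digoxin-monitoring patients, assayed by fluorescence polarization immunoassay. Orally given comedications were classed as P-gp inhibitors by PubMed search: Class I, documented in vivo effect on digoxin kinetics; Class II, in vitro inhibition only. Means ± SE from a General Linear Model adjusted for age, sex, digoxin dose and total prescribed drugs, covariates at their means.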

[2] = system: P-gp; conditions: cited from earlier work

Question: Which results are given for `C[C@H]1O[C@@H](O[C@H]2[C@@H](O)C[C@H](O[C@H]3[C@@H](O)C[C@H](O[C@H]4CC[C@@]5(C)[C@H](CC[C@@H]6[C@@H]5C[C@@H](O)[C@]5(C)[C@@H](C7=CC(=O)OC7)CC[C@]65O)C4)O[C@@H]3C)O[C@@H]2C)C[C@H](O)[C@@H]1O` [digoxin]?
Answer: Adjusted S-digoxin mean ± SE ([1]; patients taking one Class I P-gp inhibitor, N = 96): 1.65 ± 0.07 nmol/L; Adjusted S-digoxin mean ± SE ([1]; patients taking one P-gp inhibitor, N = 204, multivariate): 1.51 ± 0.05 nmol/L; S-digoxin with Class II P-gp inhibitors compared with no P-gp inhibitors ([1]; patients taking one or two Class II P-gp inhibitors, differences not significant in the multivariate model): tended to have elevated S-digoxin levels; Adjusted S-digoxin mean ± SE ([1]; patients taking three P-gp inhibitors, N = 8, multivariate): 2.00 ± 0.25 nmol/L; Adjusted S-digoxin mean ± SE ([1]; patients taking two Class I P-gp inhibitors, N = 17): 1.83 ± 0.07 nmol/L and 1.83 ± 0.17 nmol/L; Adjusted S-digoxin mean ± SE ([1]; patients taking two P-gp inhibitors, N = 78, multivariate): 1.59 ± 0.08 nmol/L; S-digoxin mean ± SE ([1]; patients with concomitant P-gp inhibitors, all patients on spironolactone excluded): 1.46 ± 0.05 nmol/L; Adjusted S-digoxin mean ± SE ([1]; patients with ≥ 1 P-gp inhibitor, N = 290, adjusted for age, sex, digoxin dose and total number of prescribed drugs): 1.55 ± 0.04 nmol/L

Question: Which “In vitro P-gp inhibition” value [2] does the source give for `CC[C@H](C)C(=O)O[C@H]1C[C@H](O)C=C2C=C[C@H](C)[C@H](CC[C@@H](O)C[C@@H](O)CC(=O)O)[C@H]21` [pravastatin] here?
Answer: not an in vitro P-gp inhibitor
